Test results reported in ChEMBL document CHEMBL1143019, “Hybrid molecules of estrone: new compounds with potential antibacterial, antifungal, and antiproliferative activities” (2007).

Assays:
Staphylococcus aureus [1] = experiment: Antibacterial activity against Staphylococcus aureus SG 511 after 24 hrs by micro-broth dilution method; assay type: functional; settings: SG 511, 24 h
How it was run: (§1)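 Microbroth dilution per NCCLS guidelines. Bacteria grown overnight at 37 °C in Mueller–Hinton broth. Compound solution serially diluted twofold in MHB, then wells inoculated to a final 5×10⁵ CFU/mL. Incubated 24 h at 37 °C. MIC (µg/mL) read on an automatic plate reader as the lowest dilution allowing no visible growth.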

Staphylococcus aureus [2] = experiment: Antibacterial activity against methicillin-resistant Staphylococcus aureus 994/93 after 24 hrs by micro-broth dilution method; assay type: functional
How it was run: (§2)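 Broth microdilution per NCCLS in Mueller–Hinton broth. Overnight cultures grown at 37 °C. Compound serially diluted twofold, then wells inoculated to a final 5×10⁵ CFU/mL. Plates held at 37 °C for 24 h. MIC (µg/mL) read on an automatic plate reader as the lowest dilution with no visible growth.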

Staphylococcus aureus [3] = experiment: Antibacterial activity against methicillin-resistant Staphylococcus aureus 134/94 after 24 hrs by microbroth dilution method; assay type: functional; how it was run: as §2
Micrococcus luteus = experiment: Antibacterial activity against Micrococcus luteus ATCC 10240 after 24 hrs by microbroth dilution method; assay type: functional; settings: ATCC 10240, 24 h; how it was run: as §1
Enterococcus faecalis = experiment: Antibacterial activity against Enterococcus faecalis 1528 after 24 hrs by micro-broth dilution method; assay type: functional; how it was run: as §1
[4] = test system: Mycolicibacterium smegmatis; experiment: Antimicrobial activity against Mycobacterium smegmatis SG 987 after 24 hrs by micro-broth dilution method; assay type: functional; how it was run: as §1
Mycolicibacterium aurum = experiment: Antimicrobial activity against Mycobacterium aurum SB 66 after 24 hrs by micro-broth dilution method; assay type: functional; how it was run: as §1
Mycolicibacterium vaccae = experiment: Antimicrobial activity against Mycobacterium vaccae 10670 after 24 hrs by micro-broth dilution method; assay type: functional; how it was run: as §1
[5] = test system: Mycolicibacterium fortuitum; experiment: Antimicrobial activity against Mycobacterium fortuitum Borstel after 24 hrs by microbroth dilution method; assay type: functional; how it was run: as §1
[6] = test system: Mycobacterium tuberculosis; experiment: Antimicrobial activity against Mycobacterium tuberculosis My 331/88 after 14 days; assay type: functional; settings: 336 h
[7] = test system: Mycobacterium tuberculosis; experiment: Antimicrobial activity against Mycobacterium tuberculosis My 331/88 after 21 days; assay type: functional; settings: 504 h
Mycobacterium avium [8] = experiment: Antimicrobial activity against Mycobacterium avium My 330/88 after 14 days; assay type: functional; settings: 336 h
Mycobacterium avium [9] = experiment: Antimicrobial activity against Mycobacterium avium My 330/88 after 21 days; assay type: functional; settings: 504 h
Mycobacterium kansasii [10] = experiment: Antimicrobial activity against Mycobacterium kansasii My 235/80 after 7 days; assay type: functional; settings: 168 h
How it was run: (§3)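 Run in Šula semisynthetic liquid medium containing bovine serum. Compounds added as DMSO solutions at final concentrations of […]. Each strain was also inoculated onto Löwenstein–Jensen medium to control inoculum sterility and growth.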

Mycobacterium kansasii [11] = experiment: Antimicrobial activity against Mycobacterium kansasii My 235/80 after 14 days; assay type: functional; settings: 336 h; how it was run: as §3
Mycobacterium kansasii [12] = experiment: Antimicrobial activity against Mycobacterium kansasii My 235/80 after 21 days; assay type: functional; settings: 504 h; how it was run: as §3
Mycobacterium kansasii [13] = experiment: Antimicrobial activity against Mycobacterium kansasii My 6509/96 after 7 days; assay type: functional; settings: 168 h; how it was run: as §3
Mycobacterium kansasii [14] = experiment: Antimicrobial activity against Mycobacterium kansasii My 6509/96 after 14 days; assay type: functional; settings: 336 h; how it was run: as §3
Mycobacterium kansasii [15] = experiment: Antimicrobial activity against Mycobacterium kansasii My 6509/96 after 21 days; assay type: functional; settings: 504 h; how it was run: as §3
Candida albicans [16] = experiment: Antifungal activity against Candida albicans ATCC 44859 after 24 hrs; assay type: functional; settings: ATCC 44859, 24 h
How it was run: (§4)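 Modified NCCLS M27-A broth microdilution with clinical isolates subcultured on Sabouraud dextrose agar. Suspensions diluted 1:50 in RPMI 1640 to give a final inoculum of 0.5–2.5×10³ CFU/mL for yeasts or 0.5–5×10⁴ CFU/mL for molds. The RPMI had L-glutamine, no bicarbonate, and 0.165 M MOPS to pH 7.0. Twofold dilutions from 250 to 0.49. Plates held at 35 °C, humid, without agitation. MIC is the lowest concentration giving ≥80% inhibition versus drug-free control, read at 24 and 48 h.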

Candida albicans [17] = experiment: Antifungal activity against Candida albicans ATCC 44859 after 48 hrs; assay type: functional; settings: ATCC 44859, 48 h; how it was run: as §4
Candida tropicalis [18] = experiment: Antifungal activity against Candida tropicalis 156 after 24 hrs; assay type: functional; how it was run: as §4
Candida tropicalis [19] = experiment: Antifungal activity against Candida tropicalis 156 after 48 hrs; assay type: functional; how it was run: as §4
Pichia kudriavzevii [20] = experiment: Antifungal activity against Candida krusei E28 after 24 hrs; assay type: functional; how it was run: as §4
Pichia kudriavzevii [21] = experiment: Antifungal activity against Candida krusei E28 after 48 hrs; assay type: functional; how it was run: as §4
Nakaseomyces glabratus [22] = experiment: Antifungal activity against Candida glabrata 20/I after 24 hrs; assay type: functional; how it was run: as §4
Nakaseomyces glabratus [23] = experiment: Antifungal activity against Candida glabrata 20/I after 48 hrs; assay type: functional; how it was run: as §4
Trichosporon beigelii [24] = experiment: Antifungal activity against Trichosporon beigelii 1188 after 24 hrs; assay type: functional; how it was run: as §4
Trichosporon beigelii [25] = experiment: Antifungal activity against Trichosporon beigelii 1188 after 48 hrs; assay type: functional; how it was run: as §4
Aspergillus fumigatus [26] = experiment: Antifungal activity against Aspergillus fumigatus 231 after 24 hrs; assay type: functional; how it was run: as §4
Aspergillus fumigatus [27] = experiment: Antifungal activity against Aspergillus fumigatus 231 after 48 hrs; assay type: functional; how it was run: as §4
Lichtheimia corymbifera [28] = experiment: Antifungal activity against Absidia corymbifera 272 after 24 hrs; assay type: functional; how it was run: as §4
Lichtheimia corymbifera [29] = experiment: Antifungal activity against Absidia corymbifera 272 after 48 hrs; assay type: functional; how it was run: as §4
Trichophyton benhamiae [30] = experiment: Antifungal activity against Trichophyton mentagrophytes 445 after 72 hrs; assay type: functional, Arthroderma benhamiae
How it was run: (§5)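 Same modified M27-A microdilution with the mold inoculum of 0.5–5×10⁴ CFU/mL. Medium was RPMI 1640 with L-glutamine, no bicarbonate, and 0.165 M MOPS at pH 7.0. Twofold dilutions from 250 to 0.49. Incubated at 35 °C in a humid atmosphere.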

Trichophyton benhamiae [31] = experiment: Antifungal activity against Trichophyton mentagrophytes 445 after 120 hrs; assay type: functional, Arthroderma benhamiae; how it was run: as §5
L929 = experiment: Antiproliferative activity against mouse L929 cells after 72 hrs; assay type: functional; settings: L929, 72 h
How it was run: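 About 10,000 adherent cells per well in RPMI 1640 with 10% heat-inactivated FBS and penicillin/streptomycin, without HEPES. Exposed to 10 concentrations for 72 h at 37 °C in humidified 5% CO₂. Monolayers fixed with glutaraldehyde, stained 15 min with 0.05% methylene blue, and eluted with 0.33 N HCl; OD read at 630 nm. GI50 derived from dose–response curves relative to control.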

K562 = experiment: Antiproliferative activity against human K562 cells after 72 hrs; assay type: functional; settings: K562, 72 h
How it was run: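 About 10,000 suspension cells per well in RPMI 1640 with 10% heat-inactivated FBS and penicillin/streptomycin, without HEPES. Exposed to 10 concentrations for 72 h at 37 °C in humidified 5% CO₂. Wells diluted 1:50 in CASYTON and counted electronically, each result the mean of three successive counts. GI50 is where the concentration–response curve crosses 50% of control cell count.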

HeLa = experiment: Cytotoxicity against human HeLa cells after 72 hrs; assay type: functional; settings: for CC50: Homo sapiens, HeLa, 72 h
How it was run: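 About 10,000 cells per well in RPMI 1640 were preincubated 48 h without compound. The 10 test concentrations were then applied onto the monolayers and incubated 72 h at 37 °C in humidified 5% CO₂. Monolayers fixed with glutaraldehyde, stained with 0.05% methylene blue, and eluted with 0.33 N HCl; optical density measured at 630 nm.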

Row | Compound | MIC (Staphylococcus aureus [1]) [µg/mL] | MIC (Staphylococcus aureus [2]) [µg/mL] | MIC (Staphylococcus aureus [3]) [µg/mL] | MIC (Micrococcus luteus) [µg/mL] | MIC (Enterococcus faecalis) [µg/mL] | MIC [4] [µg/mL] | MIC (Mycolicibacterium aurum) [µg/mL] | MIC (Mycolicibacterium vaccae) [µg/mL] | MIC [5] [µg/mL] | MIC [6] [µM] | MIC [7] [µM] | MIC (Mycobacterium avium [8]) [µM] | MIC (Mycobacterium avium [9]) [µM] | MIC (Mycobacterium kansasii [10]) [µM] | MIC (Mycobacterium kansasii [11]) [µM] | MIC (Mycobacterium kansasii [12]) [µM] | MIC (Mycobacterium kansasii [13]) [µM] | MIC (Mycobacterium kansasii [14]) [µM] | MIC (Mycobacterium kansasii [15]) [µM] | MIC (Candida albicans [16]) [µM] | other results
1 | C[C@]12CC[C@@H]3c4ccc(OCCCCCCC[n+]5ccc(SCc6ccccc6)cc5)cc4CC[C@H]3[C@@H]1CCC2=O.[Br-] | 3.12 | 3.12 | 3.12 | 0.4 | 6.25 | 1.56 | 3.12 | 1.56 | 6.25 | 4 | 8 | 2 | 2 | 8 | 8 | 8 | 8 | 8 | 16 | 3.9 | MIC (Candida albicans [17]): 3.9 µM; MIC (Candida tropicalis [18]): 15.6 µM; MIC (Candida tropicalis [19]): 15.6 µM; MIC (Pichia kudriavzevii [20]): 7.8 µM; MIC (Pichia kudriavzevii [21]): 7.8 µM; MIC (Nakaseomyces glabratus [22]): 15.6 µM; MIC (Nakaseomyces glabratus [23]): 15.6 µM; MIC (Trichosporon beigelii [24]): 3.9 µM; MIC (Trichosporon beigelii [25]): 7.8 µM; MIC (Aspergillus fumigatus [26]): 15.6 µM; MIC (Aspergillus fumigatus [27]): 31 µM; MIC (Lichtheimia corymbifera [28]): 31 µM; MIC (Lichtheimia corymbifera [29]): 31 µM; MIC (Trichophyton benhamiae [30]): 7.8 µM; MIC (Trichophyton benhamiae [31]): 7.8 µM; GI50 (L929): 4 µg/mL; GI50 (K562): 2.3 µg/mL; CC10 (HeLa): 1.2 µg/mL; CC50 (HeLa): 3.1 µg/mL
2 | C[C@]12CC[C@@H]3c4ccc(OCCCCCCC[n+]5ccccc5)cc4CC[C@H]3[C@@H]1CCC2=O.[Br-] | 3.12 | 6.25 | 25 | 0.8 | 12.5 | 3.12 | 6.25 | 3.12 | 6.25 | 16 | 32 | 32 | 32 | 16 | 32 | 32 | 16 | 32 | 32 | 3.9 | MIC (Candida albicans [17]): 3.9 µM; MIC (Candida tropicalis [18]): 15.6 µM; MIC (Candida tropicalis [19]): 15.6 µM; MIC (Pichia kudriavzevii [20]): 15.6 µM; MIC (Pichia kudriavzevii [21]): 31.3 µM; MIC (Nakaseomyces glabratus [22]): 7.8 µM; MIC (Nakaseomyces glabratus [23]): 15.6 µM; MIC (Trichosporon beigelii [24]): 3.9 µM; MIC (Trichosporon beigelii [25]): 7.8 µM; MIC (Aspergillus fumigatus [26]): 3.9 µM; MIC (Aspergillus fumigatus [27]): 62.5 µM; MIC (Lichtheimia corymbifera [28]): > 250 µM; MIC (Lichtheimia corymbifera [29]): > 250 µM; MIC (Trichophyton benhamiae [30]): 31.3 µM; MIC (Trichophyton benhamiae [31]): 62.5 µM; GI50 (L929): 16.7 µg/mL; GI50 (K562): 5.3 µg/mL; CC10 (HeLa): 5.1 µg/mL; CC50 (HeLa): 17.5 µg/mL
